The results in this text go back to ChEMBL document CHEMBL1157664, “Aminopyridinecarboxamide-based inhibitors: Structure-activity relationship” (Bioorg Med Chem, 2010).

Assay [1] addresses T1, Inhibitor of nuclear factor kappa-B kinase subunit beta (Homo sapiens, UniProt O14920).
T1 sequence (O14920 whole entry): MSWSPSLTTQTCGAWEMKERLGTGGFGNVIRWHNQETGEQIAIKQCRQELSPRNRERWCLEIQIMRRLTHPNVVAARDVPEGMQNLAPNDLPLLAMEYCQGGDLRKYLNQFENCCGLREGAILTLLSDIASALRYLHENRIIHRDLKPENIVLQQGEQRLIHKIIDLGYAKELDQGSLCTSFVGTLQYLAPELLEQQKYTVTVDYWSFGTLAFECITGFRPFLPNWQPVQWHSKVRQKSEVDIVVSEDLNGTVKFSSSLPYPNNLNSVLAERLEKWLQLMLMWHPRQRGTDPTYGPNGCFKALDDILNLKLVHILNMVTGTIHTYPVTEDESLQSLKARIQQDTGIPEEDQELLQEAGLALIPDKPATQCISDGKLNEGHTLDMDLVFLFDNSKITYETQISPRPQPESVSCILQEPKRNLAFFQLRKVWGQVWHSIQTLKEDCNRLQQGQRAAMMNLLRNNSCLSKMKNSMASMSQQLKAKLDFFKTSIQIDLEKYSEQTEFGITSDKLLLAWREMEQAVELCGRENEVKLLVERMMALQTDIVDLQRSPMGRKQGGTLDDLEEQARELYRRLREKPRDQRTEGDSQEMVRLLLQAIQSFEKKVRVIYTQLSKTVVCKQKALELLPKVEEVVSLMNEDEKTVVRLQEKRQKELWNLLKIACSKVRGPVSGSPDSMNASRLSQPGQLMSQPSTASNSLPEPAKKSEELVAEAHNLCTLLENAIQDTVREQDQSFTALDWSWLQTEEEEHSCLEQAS
Nature of the assay: Inhibition of human recombinant IKK2-mediated transfer of [gamma33P]ATP to biotinylated IkappaBalpha after 30 mins by scintillation counting. The gist of the method:
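Recombinant human IKK-2 enzyme (46 nM/rxn, 200 ng/rxn). Substrate 5 µM biotinylated IκBα peptide (residues spanning Ser32/Ser36) with 1 µM ATP plus 0.1 µCi [γ-33P]ATP. Buffer 25 mM Hepes pH 7.6 with 1 mM DTT, 2 mM MgCl2, 2 mM MnCl2, 10 mM NaF. Incubated 30 min at 25 °C, stopped with AG1X8 resin in formate buffer pH 3. Supernatant ³³P read by scintillation counting.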

Assay [2] can be described thus: Antiinflammatory activity in human synovial fibroblasts assessed as inhibition of IL-1-beta-stimulated IL8 production treated 1 hr before IL1-beta challenge measured after 18 hrs by ELISA. It counts as functional. The gist of the method:
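Rheumatoid arthritis patient synovial fibroblasts seeded at 1.5 × 10^4 cells/well in DMEM + 15% FBS and left to attach overnight. Medium then changed to DMEM + 1% FBS. Cells pretreated 1 h with increasing compound concentrations (0.2% Me2SO final), then stimulated 18 h with 1 ng/mL IL-1β. Secreted IL-8 measured by ELISA against standard curves (4-parameter logistic). Cytotoxicity checked by Alamar Blue.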
(ELISA stands for enzyme-linked immunosorbent assay.)

As a reminder, the IC50 is the concentration at which inhibition is half-maximal. Consider `NC(=O)c1nn(-c2ccc(F)cc2)c2c1CCc1ccc(NC(=O)c3cccnc3N)cc1-2`, for which the IC50 in assay [1] came to 2320 nM.

For `NC(=O)c1nn(-c2ccc3c(c2)OCO3)c2c1CCc1ccc(NC(=O)c3cccnc3N)cc1-2`, the half-inhibitory concentration (IC50) in assay [1] was 1340 nM.

As for `CN1CCCN(c2cc(C(=O)Nc3ccc4c(c3)-c3c(c(C(N)=O)nn3-c3ccc(F)cc3)CC4)c(Cl)cn2)CC1`, the IC50 in assay [2] stood at 2360 nM; in assay [1], 29 nM.

On to `CNc1ncccc1C(=O)Nc1ccc2c(c1)-c1c(c(C(N)=O)nn1-c1ccc(F)cc1)CC2`, for which, in assay [1], the half-maximal inhibitory concentration (IC50) came to 3210 nM.

With `NC(=O)c1nn(-c2ccc3c(c2)OCO3)c2c1CCc1ccc(NC(=O)c3nc(N4CCOCC4)ccc3Cl)cc1-2`, the IC50 in assay [2] was above 100000 nM; in assay [1] it was 612 nM.

Take `COCCN1CCN(c2cc(C(=O)Nc3ccc4c(c3)-c3c(c(C(N)=O)nn3-c3ccc(F)cc3)CC4)c(Cl)cn2)CC1`: the results for the IC50 in assay [2] and in assay [1] were 1020 nM and 59 nM, respectively.

With `C[C@@H]1CN(c2cc(C(=O)Nc3ccc4c(c3)-c3c(c(C(N)=O)nn3-c3ccc(F)cc3)CC4)c(Cl)cn2)C[C@H](C)N1`, the IC50 in assay [2] came out at 8600 nM; in assay [1], 46 nM.

As for `CN(C)CCN(C)c1cc(C(=O)Nc2ccc3c(c2)-c2c(c(C(N)=O)nn2-c2ccc(F)cc2)CC3)c(Cl)cn1`, the IC50 is 4180 nM in assay [2] and 19 nM in assay [1].

As to `CNc1ccc(Cl)c(C(=O)Nc2ccc3c(c2)-c2c(c(C(N)=O)nn2-c2ccc4c(c2)OCO4)CC3)n1`, the values for the half-maximal inhibitory concentration (IC50) in assay [2] and in assay [1] were 5740 nM and 477 nM, respectively.

As for `CNc1ncccc1C(=O)Nc1ccc2c(c1)-c1c(c(C(N)=O)nn1-c1ccc3c(c1)OCO3)CC2`, the IC50 in assay [2] worked out at 3370 nM; in assay [1], 210 nM.

Take `CN1CCN(c2ncccc2C(=O)Nc2ccc3c(c2)-c2c(c(C(N)=O)nn2-c2ccc4c(c2)OCO4)CC3)CC1`: the IC50 in assay [1] was 17300 nM.

Regarding `CN1CCN(c2cc(C(=O)Nc3ccc4c(c3)-c3c(c(C(N)=O)nn3-c3ccc5c(c3)OCO5)CC4)c(Cl)cn2)CC1`, the IC50 in assay [2] came to 630 nM; in assay [1], 33 nM.

On to `C[C@@H]1CN(c2cc(C(=O)Nc3ccc4c(c3)-c3c(c(C(N)=O)nn3-c3ccc(F)cc3)CC4)c(Cl)cn2)CCN1C`, for which the concentration for half-maximal inhibition (IC50) in assay [2] worked out at 2180 nM; in assay [1], 48 nM.

For `NC(=O)c1nn(-c2ccc(F)cc2)c2c1CCc1ccc(NC(=O)c3cc(N4CCOCC4)ncc3Cl)cc1-2`, the figures for the half-maximal inhibitory concentration (IC50) in assay [2] and in assay [1] were 2140 nM and 146 nM, respectively.

With `CC(C)N1CCN(c2cc(C(=O)Nc3ccc4c(c3)-c3c(c(C(N)=O)nn3-c3ccc(F)cc3)CC4)c(Cl)cn2)CC1`, the IC50 in assay [2] was 1490 nM; in assay [1], 107 nM.

On to `CN1CCN(c2cc(C(=O)Nc3ccc4c(c3)-c3c(c(C(N)=O)nn3-c3ccc(F)cc3)CC4)ccn2)CC1`, for which the figures for the IC50 in assay [2] and in assay [1] were above 5000 nM and 125 nM, respectively.

Consider `NC(=O)c1nn(-c2ccc(F)cc2)c2c1CCc1ccc(NC(=O)c3cccnc3Cl)cc1-2`, for which the values for the IC50 in assay [2] and in assay [1] were 12000 nM and 47 nM, respectively.

`CN1CCN(c2ncccc2C(=O)Nc2ccc3c(c2)-c2c(c(C(N)=O)nn2-c2ccc(F)cc2)CC3)CC1`: the IC50 in assay [1] stood at 16200 nM.

On to `C[C@@H]1CN(c2cc(C(=O)Nc3ccc4c(c3)-c3c(c(C(N)=O)nn3-c3ccc(F)cc3)CC4)c(Cl)cn2)C[C@H](C)N1C`, for which the IC50 in assay [2] worked out at 5500 nM; in assay [1], 98 nM.

Consider `C[C@@H]1CN(c2cc(C(=O)Nc3ccc4c(c3)-c3c(c(C(N)=O)nn3-c3ccc(F)cc3)CC4)c(Cl)cn2)CCN1`, for which the IC50 in assay [2] was 3980 nM; in assay [1], 54 nM.

Consider `NC(=O)c1nn(-c2ccc(F)cc2)c2c1CCc1ccc(NC(=O)c3cccnc3N3CCOCC3)cc1-2`, for which the IC50 in assay [1] was determined as 14200 nM.

`NC(=O)c1nn(-c2ccc3c(c2)OCO3)c2c1CCc1ccc(NC(=O)c3cc(N4CCOCC4)ncc3Cl)cc1-2`: the concentration for half-maximal inhibition (IC50) in assay [2] amounted to 849 nM; in assay [1], 90 nM.

Regarding `NC(=O)c1nn(-c2ccc3c(c2)OCO3)c2c1CCc1ccc(NC(=O)c3cccnc3Cl)cc1-2`, the IC50 in assay [2] was 5000 nM; in assay [1], 34 nM.

With `C[C@H]1CN(c2cc(C(=O)Nc3ccc4c(c3)-c3c(c(C(N)=O)nn3-c3ccc(F)cc3)CC4)c(Cl)cn2)CCN1`, the IC50 in assay [2] was 1320 nM; in assay [1] it was 51 nM.

`NC(=O)c1nn(-c2ccc3c(c2)OCO3)c2c1CCc1ccc(NC(=O)c3cc(N4CCNCC4)ncc3Cl)cc1-2`: the IC50 in assay [2] was found to be 1860 nM; in assay [1], 40 nM.

On to `CN1CCN(c2ccc(Cl)c(C(=O)Nc3ccc4c(c3)-c3c(c(C(N)=O)nn3-c3ccc(F)cc3)CC4)n2)CC1`, for which the IC50 amounted to 4830 nM in assay [2] and 348 nM in assay [1].

`NC(=O)c1nn(-c2ccc3c(c2)OCO3)c2c1CCc1ccc(NC(=O)c3cccnc3N3CCOCC3)cc1-2`: the IC50 in assay [1] is 5910 nM.

For the compound `C[C@H]1CN(c2cc(C(=O)Nc3ccc4c(c3)-c3c(c(C(N)=O)nn3-c3ccc(F)cc3)CC4)c(Cl)cn2)CCN1C`, the half-inhibitory concentration (IC50) in assay [2] turned out to be 1310 nM; in assay [1], 45 nM.

`CN(C)CCNc1cc(C(=O)Nc2ccc3c(c2)-c2c(c(C(N)=O)nn2-c2ccc(F)cc2)CC3)c(Cl)cn1`: the IC50 in assay [2] is 4720 nM; in assay [1], 70 nM.

In the case of `NC(=O)c1nn(-c2ccc(F)cc2)c2c1CCc1ccc(NC(=O)c3cc(N4CCCNCC4)ncc3Cl)cc1-2`, the IC50 in assay [2] was found to be 1940 nM; in assay [1] it was 27 nM.

On to `NC(=O)c1nn(-c2ccc(F)cc2)c2c1CCc1ccc(NC(=O)c3nc(N4CCOCC4)ccc3Cl)cc1-2`, for which the results for the IC50 in assay [2] and in assay [1] were 3040 nM and 1250 nM, respectively.

As for `CN1CCN(c2ccc(Cl)c(C(=O)Nc3ccc4c(c3)-c3c(c(C(N)=O)nn3-c3ccc5c(c3)OCO5)CC4)n2)CC1`, the half-maximal inhibitory concentration (IC50) stood at 4420 nM in assay [2] and 297 nM in assay [1].

Turning to `NC(=O)c1nn(-c2ccc(F)cc2)c2c1CCc1ccc(NC(=O)c3cc(N4CCNCC4)ncc3Cl)cc1-2`, the IC50 was 2470 nM in assay [2] and 10 nM in assay [1].

Consider `NC(=O)c1nn(-c2ccc(F)cc2)c2c1CCc1ccc(NC(=O)c3ccnc(N4CCOCC4)c3)cc1-2`, for which the half-inhibitory concentration (IC50) was above 5000 nM in assay [2] and 589 nM in assay [1].
